# Reference: ChEMBL document CHEMBL3745596, “Chlorophenoxy aminoalkyl derivatives as histamine H(3)R ligands and antiseizure agents” (Bioorg Med Chem, 2016)
# The source made the active and inactive calls.
# How the values were obtained:
# Mus musculus [1] = assay: Neurotoxicity in CF1 albino mouse at 10 mg/kg, ip after 0.5 hrs by rotarod test; type: toxicity, organism-based; settings: in vivo
# How it was run: (§1)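 Rotarod neurotoxicity in male CF-1 mice dosed ip as 0.5% methylcellulose suspension: mouse placed on 1 inch knurled rod rotating at 6 rpm; toxicity when the animal falls off three times within 1 min, with other signs noted. Scored as toxic/tested at 0.5 h and 4 h.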
# Mus musculus [2] = assay: Anticonvulsant activity in CF1 albino mouse assessed as protection against 6 Hz-psychomotor-induced seizure at 50 mg/kg, ip after 0.25 hrs; type: functional, organism-based
# How it was run: (§2)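 Male CF-1 mice, ip suspension in 0.5% methylcellulose. Corneal stimulation 0.2 ms monopolar rectangular pulses at 6 Hz, 32 mA for 3 s via constant-current device; mice without minimal clonic phase seizure counted protected. Groups of four; read at 0.25, 0.5, 1, 2, 4 h; result as protected/tested.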
# Mus musculus [3] = assay: Neurotoxicity in CF1 albino mouse assessed as death at 300 mg/kg, ip after 0.5 hrs by rotarod test; type: toxicity, organism-based; settings: in vivo
# How it was run: (§3)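 Male albino CF-1 mice dosed ip with compound suspended in 0.5% methylcellulose, then placed on a 1-inch knurled plastic rod turning at 6 rpm. A fall three times within 1 min counted as neurotoxicity. Observations were made at 0.5 h and 4 h after dosing. Result given as animals showing toxicity per animals tested, with the kind of toxicity recorded.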
# Mus musculus [4] = assay: Anticonvulsant activity in CF1 albino mouse assessed as protection against subcutaneous pentetrazole-induced seizure at 100 mg/kg, ip after 0.5 hrs; type: functional, organism-based
# How it was run: (§4)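 Male CF-1 mice, ip in 0.5% methylcellulose; pentetrazole at CD97 (85 mg/kg) injected subcutaneously in a loose fold of neck skin. Observed 30 min; absence of even a threshold seizure (single clonic spasm lasting at least 5 s) counted as protection. Scored protected/tested, or ED50.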
# Histamine H3 receptor = Histamine H3 receptor (Homo sapiens, UniProt Q9Y5N1); assay: Displacement of [3H]-Nalpha-methylhistamine from human recombinant histamine H3 receptor expressed in HEK293 cells after 90 mins; type: cell-based
# Mus musculus [5] = assay: Anticonvulsant activity in CF1 albino mouse assessed as protection against maximal electroshock-induced seizure at 10 mg/kg, ip after 0.5 hrs; type: functional, organism-based
# How it was run: (§5)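 Male CF-1 mice dosed ip as suspension in 0.5% methylcellulose. Corneal electrodes deliver 60 Hz alternating current, 50 mA for […], after a drop of 0.5% tetracaine HCl in 0.9% NaCl per eye. Protection means abolition of hindlimb tonic extension; scored as protected/tested, or ED50 with 95% confidence interval.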
# Mus musculus [6] = assay: Neurotoxicity in CF1 albino mouse at 3 mg/kg, ip after 0.5 hrs by rotarod test; type: toxicity, organism-based; settings: in vivo
# How it was run: (§6)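 Rotarod neurotoxicity in male albino CF-1 mice dosed ip with compound suspended in 0.5% methylcellulose. Animal placed on a 1 inch diameter knurled plastic rod rotating at 6 rpm. Neurotoxicity scored when the animal falls off three times within 1 min. Readout is number of animals toxic/number tested at the stated time after dosing. TD50 with 95% confidence interval from the quantitative study.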
# Mus musculus [7] = assay: Neurotoxicity in CF1 albino mouse at 50 mg/kg, ip after 4 hrs by rotarod test; type: toxicity, organism-based; settings: in vivo; how it was run: as §6
# Mus musculus [8] = assay: Neurotoxicity in CF1 albino mouse at 50 mg/kg, ip after 1 hr by rotarod test; type: toxicity, organism-based; settings: in vivo; how it was run: as §6
# Mus musculus [9] = assay: Anticonvulsant activity in CF1 albino mouse assessed as protection against 6 Hz-psychomotor-induced seizure at 50 mg/kg, ip after 0.5 hrs; type: functional, organism-based; how it was run: as §2
# Mus musculus [10] = assay: Neurotoxicity in CF1 albino mouse at 50 mg/kg, ip after 2 hrs by rotarod test; type: toxicity, organism-based; settings: in vivo; how it was run: as §6
# Mus musculus [11] = assay: Anticonvulsant activity in CF1 albino mouse assessed as protection against maximal electroshock-induced seizure at 30 mg/kg, ip after 4 hrs; type: functional, organism-based; how it was run: as §5
# Rattus norvegicus [12] = assay: Anticonvulsant activity in Sprague-Dawley rat assessed as protection against maximal electroshock-induced seizure at 30 mg/kg, po; type: functional
# Mus musculus [13] = assay: Anticonvulsant activity in CF1 albino mouse assessed as protection against maximal electroshock-induced seizure at 3 mg/kg, ip after 0.5 hrs; type: functional, organism-based; how it was run: as §5
# Mus musculus [14] = assay: Anticonvulsant activity in CF1 albino mouse assessed as protection against subcutaneous pentetrazole-induced seizure at 30 mg/kg, ip after 4 hrs; type: functional, organism-based; how it was run: as §4
# Mus musculus [15] = assay: Neurotoxicity in CF1 albino mouse at 30 mg/kg, ip after 4 hrs by rotarod test; type: toxicity, organism-based; settings: in vivo; how it was run: as §6
# Mus musculus [16] = assay: Anticonvulsant activity in CF1 albino mouse assessed as protection against 6 Hz-psychomotor-induced seizure at 50 mg/kg, ip after 1 hr; type: functional, organism-based; how it was run: as §2
# Mus musculus [17] = assay: Anticonvulsant activity in CF1 albino mouse assessed as protection against 6 Hz-psychomotor-induced seizure at 50 mg/kg, ip after 4 hrs; type: functional, organism-based; how it was run: as §2
# Mus musculus [18] = assay: Anticonvulsant activity in CF1 albino mouse assessed as protection against maximal electroshock-induced seizure at 100 mg/kg, ip after 4 hrs; type: functional, organism-based; how it was run: as §5
# Mus musculus [19] = assay: Anticonvulsant activity in CF1 albino mouse assessed as protection against subcutaneous pentetrazole-induced seizure at 100 mg/kg, ip after 4 hrs; type: functional, organism-based; how it was run: as §4
# Mus musculus [20] = assay: Neurotoxicity in CF1 albino mouse at 50 mg/kg, ip after 0.5 hrs by rotarod test; type: toxicity, organism-based; settings: in vivo; how it was run: as §6
# Mus musculus [21] = assay: Neurotoxicity in CF1 albino mouse at 100 mg/kg, ip after 4 hrs by rotarod test; type: toxicity, organism-based; settings: in vivo; how it was run: as §6
# Mus musculus [22] = assay: Neurotoxicity in CF1 albino mouse at 300 mg/kg, ip after 4 hrs by rotarod test; type: toxicity, organism-based; settings: in vivo; how it was run: as §6
# Mus musculus [23] = assay: Anticonvulsant activity in CF1 albino mouse assessed as protection against subcutaneous pentetrazole-induced seizure at 30 mg/kg, ip after 0.5 hrs; type: functional, organism-based; how it was run: as §4
# Mus musculus [24] = assay: Neurotoxicity in CF1 albino mouse at 30 mg/kg, ip after 0.5 hrs by rotarod test; type: toxicity, organism-based; settings: in vivo; how it was run: as §6
# Mus musculus [25] = assay: Neurotoxicity in CF1 albino mouse assessed as unable to grasp rotarod at 100 mg/kg, ip after 0.5 hrs by rotarod test; type: toxicity, organism-based; settings: in vivo; how it was run: as §1
# Mus musculus [26] = assay: Anticonvulsant activity in CF1 albino mouse assessed as protection against maximal electroshock-induced seizure at 100 mg/kg, ip after 0.5 hrs; type: functional, organism-based; how it was run: as §5
# Mus musculus [27] = assay: Anticonvulsant activity in CF1 albino mouse assessed as protection against maximal electroshock-induced seizure at 30 mg/kg, ip after 0.5 hrs; type: functional, organism-based; how it was run: as §5
# Mus musculus [28] = assay: Neurotoxicity in CF1 albino mouse assessed as unable to grasp rotarod and death at 100 mg/kg, ip after 0.5 hrs by rotarod test; type: toxicity, organism-based; settings: in vivo; how it was run: as §3
# Mus musculus [29] = assay: Neurotoxicity in CF1 albino mouse assessed as unable to grasp rotarod, death and diarrhea at 300 mg/kg, ip after 0.5 hrs by rotarod test; type: toxicity, organism-based; settings: in vivo; how it was run: as §3
# Mus musculus [30] = assay: Anticonvulsant activity in CF1 albino mouse assessed as protection against maximal electroshock-induced seizure at 300 mg/kg, ip after 0.5 hrs; type: functional, organism-based; how it was run: as §5
# Rattus norvegicus [31] = assay: Neurotoxicity in Sprague-Dawley rat at 30 mg/kg, po by rotarod test; type: toxicity, organism-based; settings: in vivo
# How it was run: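 Oral dosing in male Sprague–Dawley rats, compound as a suspension in 0.5% methylcellulose. Rotarod neurotoxicity on a 1 inch knurled rod turning at 6 rpm, with three falls in 1 min scored as toxic. Reported as toxic/tested.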
# Mus musculus [32] = assay: Neurotoxicity in CF1 albino mouse assessed as unable to grasp rotarod, diarrhea and clonic seizure at 100 mg/kg, ip after 0.5 hrs by rotarod test; type: toxicity, organism-based; settings: in vivo; how it was run: as §1
# Mus musculus [33] = assay: Neurotoxicity in CF1 albino mouse assessed as unable to grasp rotarod, death and loss of righting reflux at 100 mg/kg, ip after 0.5 hrs by rotarod test; type: toxicity, organism-based; settings: in vivo; how it was run: as §3
# Chain of Histamine H3 receptor (Q9Y5N1 whole entry): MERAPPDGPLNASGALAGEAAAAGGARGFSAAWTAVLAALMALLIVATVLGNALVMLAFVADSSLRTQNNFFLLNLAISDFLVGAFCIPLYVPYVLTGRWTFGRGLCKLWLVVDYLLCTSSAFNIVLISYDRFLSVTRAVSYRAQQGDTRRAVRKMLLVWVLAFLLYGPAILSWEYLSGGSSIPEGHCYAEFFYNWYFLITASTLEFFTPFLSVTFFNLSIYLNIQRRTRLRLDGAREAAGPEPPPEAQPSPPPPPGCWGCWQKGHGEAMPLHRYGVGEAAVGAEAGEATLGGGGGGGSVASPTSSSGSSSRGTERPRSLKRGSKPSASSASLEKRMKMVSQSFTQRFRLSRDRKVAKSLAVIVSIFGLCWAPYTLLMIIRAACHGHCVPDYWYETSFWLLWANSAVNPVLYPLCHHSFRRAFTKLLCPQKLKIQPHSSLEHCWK
SMILES,Activity (Mus musculus [1]),Activity (Mus musculus [3]),Activity (Mus musculus [4]),Ki (Histamine H3 receptor),Activity (Mus musculus [5]),Activity (Mus musculus [6]),Activity (Mus musculus [11]),Activity (Rattus norvegicus [12]),Activity (Mus musculus [13]),Activity (Mus musculus [14]),Activity (Mus musculus [15]),Activity (Mus musculus [18]),Activity (Mus musculus [19]),Activity (Mus musculus [21]),Activity (Mus musculus [22]),Activity (Mus musculus [23]),Activity (Mus musculus [24]),Activity (Mus musculus [26]),Activity (Mus musculus [27]),further results
CC1CCCN(CCCCCCOc2cccc(Cl)c2)C1.O=C(O)C(=O)O (stereo not drawn),Non-toxic,Toxic,inactive,0.174 µM,inactive,Non-toxic,inactive,inactive,inactive,inactive,Non-toxic,Active,inactive,Non-toxic,Non-toxic,inactive,Non-toxic,Active,Active,Activity (Mus musculus [2]): inactive; Activity (Mus musculus [7]): Non-toxic; Activity (Mus musculus [8]): Non-toxic; Activity (Mus musculus [9]): inactive; Activity (Mus musculus [10]): Non-toxic; Activity (Mus musculus [16]): inactive; Activity (Mus musculus [17]): inactive; Activity (Mus musculus [20]): Non-toxic; Activity (Mus musculus [25]): Toxic
CC1CCN(CCCCCCCOc2cccc(Cl)c2)CC1.O=C(O)C(=O)O,,,inactive,0.805 µM,,,inactive,,,inactive,Non-toxic,Active,inactive,Non-toxic,Non-toxic,inactive,Non-toxic,inactive,inactive,Activity (Mus musculus [28]): Toxic; Activity (Mus musculus [29]): Toxic; Activity (Mus musculus [30]): Active
CC1CCN(CCCCCCCOc2ccc(Cl)cc2)CC1.O=C(O)C(=O)O,Non-toxic,Toxic,inactive,0.467 µM,inactive,Non-toxic,inactive,inactive,inactive,inactive,Non-toxic,Active,inactive,Non-toxic,Non-toxic,inactive,Non-toxic,Active,Active,Activity (Rattus norvegicus [31]): Non-toxic; Activity (Mus musculus [32]): Toxic
Clc1ccc(OCCCCCN2CCCCCC2)cc1.O=C(O)C(=O)O,Non-toxic,Toxic,inactive,0.371 µM,inactive,Non-toxic,inactive,,inactive,inactive,Non-toxic,Active,inactive,Non-toxic,Non-toxic,inactive,Non-toxic,,Active,Activity (Mus musculus [33]): Toxic
